High-throughput results deposited in PubChem by several laboratories.
The list is not random: actives were taken first. Their share in the collection is about 1.7%.
IMP-1 inhibitor: IMP-1 metallo-beta-lactamase inhibitors, primary screen, biochemical, epi-absorbance readout, Pseudomonas aeruginosa enzyme. metallo-beta-lactamase IMP-1 (Pseudomonas aeruginosa). purified IMP-1, nitrocefin hydrolysis, epi-absorbance fluorescence. inhibition, % at 5.6 µM. 290,000 compounds, 0.45% hits;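 active means inhibition above the mean plus 3 SD of all compounds in the same screening run, cut at about 4.5% in these data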;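 further: 0% = IMP-1 with DMSO and 100% = DMSO wells lacking enzyme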
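System: purified IMP-1; amount: IMP-1 0.2 nM before substrate addition; compound: single dose, 5.6 µM; times: 25 °C, 15 min preincubation, 25 min reaction; signal: Epi-absorbance via hydrolysed-nitrocefin quenching of white-plate fluorescence, 480/530 nm, EDTA stop; benchmarks: DMSO with and without IMP-1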
Neddyl block: inhibitors of cullin neddylation, primary screen, biochemical, TR-FRET, uHTS, NAE and Ubc12; NEDD8-conjugating enzyme Ubc12 (Homo sapiens) + NEDD8-activating enzyme E1 regulatory …; calls only at 25 µM; 360,000 compounds, 0.58% hits; AID 651699, 2012; in the data active means inhibition above about 36%
proCasp7 act: procaspase-7 activators, primary screen, counter-screen for procaspase-3 activator project, biochemical, absorbance, HTS, human; Caspase-7 (Homo sapiens), P55210; recombinant procaspase-7, Ac-DEVD-pNA absorbance 405 nm; D23A/D198A/D206A triple mutant, cannot self-cleave; scale: DMSO 0, 5 µM enzyme 100; activation, % at 8.5 µM; 330,000 compounds, 0.093% hits; AID 463210, 2010;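 active means percent activation above the screen-wide mean plus 3 SD, cut at about 25% in these data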
Target sequence (P55210 whole entry D23A/D198A/D206A): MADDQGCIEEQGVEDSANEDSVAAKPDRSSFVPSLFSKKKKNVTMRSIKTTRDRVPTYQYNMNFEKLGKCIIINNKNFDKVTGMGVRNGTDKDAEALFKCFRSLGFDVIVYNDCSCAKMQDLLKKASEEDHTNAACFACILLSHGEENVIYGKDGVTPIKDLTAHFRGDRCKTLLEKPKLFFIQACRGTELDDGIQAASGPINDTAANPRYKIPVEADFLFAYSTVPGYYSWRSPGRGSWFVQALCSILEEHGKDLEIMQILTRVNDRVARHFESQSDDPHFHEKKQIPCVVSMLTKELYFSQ
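Assay system: Uncleavable procaspase-7 mutant enzyme; Input: 2 µM procaspase-7 mutant as dispensed; Also added: DEVD-pNA substrate; Medium: Zinc-free HEPES pH 7.4 with 300 mM NaCl, 0.01% Triton X-100; Timing: 1 h compound preincubation, 2 h substrate cleavage, 25 °C; Measured by: Epi-absorbance of released pNA at 405 nm, two timepoints.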
PolyA inh: polyadenylation inhibitors in yeast reporter cells, primary screen, luminescence, S. cerevisiae; S. cerevisiae SKY197-pL101 polyadenylation reporter, beta-gal luminescence; efflux-impaired pdr1/pdr3 knockout yeast; score 100 = 6 SD above DMSO; activity score, % at 12 µM; 300,000 compounds, 0.02% hits;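 active means lowest replicate activity score at least 50, where 100 means six control SD above control mean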;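 further: yeast exposed to compound for 9 h at 30 °C; higher score means more reporter readthrough which indicates perturbed polyadenylation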
proCasp3 act: activators of human procaspase-3 D3A mutant, primary screen, biochemical, absorbance, PC-3 D3A mutant, single concentration | 330,000 compounds, 0.11% hits | recombinant procaspase-3 D3A, Ac-DEVD-pNA absorbance 405 nm | activation, % at 8.5 µM | Caspase-3 (Homo sapiens), P42574;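 active means activation above the mean of all tested compounds plus 3 SD, cut at about 21% in these data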;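 further: 0% = DMSO alone and 100% = DMSO wells spiked with extra 5 µM PC-3 D3A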
Target sequence (P42574 whole entry D9A/D28A/D175A): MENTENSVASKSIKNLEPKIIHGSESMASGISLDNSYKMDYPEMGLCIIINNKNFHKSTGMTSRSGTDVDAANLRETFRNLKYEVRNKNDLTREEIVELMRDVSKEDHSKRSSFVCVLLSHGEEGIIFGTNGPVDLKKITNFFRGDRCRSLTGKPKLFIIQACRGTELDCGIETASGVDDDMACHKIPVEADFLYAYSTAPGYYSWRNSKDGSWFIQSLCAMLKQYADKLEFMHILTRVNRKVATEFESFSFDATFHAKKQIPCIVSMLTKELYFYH
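Compound: 8.5 µM single point, 0.8% DMSO / Material: Autoprocessing-dead procaspase-3 D3A mutant enzyme / Timing: 1 h preincubation plus 2 h reaction at 25 °C / Medium: Zinc-free HEPES/NaCl buffer with 0.01% Triton X-100 at pH 7.4 / Technique: 405 nm absorbance of p-nitroaniline, reads at 0 and 120 min / Repeats: one well per compound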
VIM-2 inhibitor: VIM-2 metallo-beta-lactamase inhibitors, primary screen, biochemical, epi-absorbance readout, Pseudomonas aeruginosa enzyme; purified VIM-2, nitrocefin hydrolysis, epi-absorbance fluorescence; inhibition, % at 5.6 µM; 290,000 compounds, 0.89% hits;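 active means inhibition above the mean of all tested compounds plus 3 SD, cutoff set per screening run, cut at about 7.5% in these data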;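 further: red hydrolysis product quenches plate fluorescence so inhibitors raise well fluorescence; 0% = enzyme with DMSO and 100% = DMSO without enzyme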
Numbers without * were called inactive; i = inactive; / = no result given; + = active, no number.

SMILES	IMP-1 inhibitor	Neddyl block	proCasp7 act	PolyA inh	proCasp3 act	VIM-2 inhibitor
CC1(C)CC(NC2C3CC4CC(C3)CC2C4)CC(C)(C)N1 (stereo unspecified)	-2.3	i	-1.6	11.2	-11.1	-2.5
O=C(OCC(=O)N1CCc2ccccc21)C1=COCCO1	-2.7	i	6.0	19.8	-0.7	-2.7
Clc1cccc(-c2csc(Nc3cccnc3)n2)c1	-1.3	i	6.1	0.3	-2.7	-0.7
CCCCCNC(=O)C(C1CC1)n1c(=O)c(-c2ccccc2)nc2ccccc21 (stereo unspecified)	/	+	/	/	/	/
CC(=O)c1ccc(Nc2cc(C)nc3ccc(C)cc23)cc1	-1.3	i	-0.6	-10.9	-5.2	8.4*
CCN1CCN(CCCNC(=O)c2ccc3c(Cl)c4c(nc3c2)CCCC4)CC1	-0.6	i	-0.4	-16.6	-0.7	11.3*
Cc1ccccc1NC(=O)/C=C/c1ccc([N+](=O)[O-])s1	-0.8	+	7.0	-45.2	3.8	-3.5
O=C1S/C(=C\c2ccc(O)c([N+](=O)[O-])c2)C(=O)N1c1ccccc1Cl	-6.0	i	0.9	83.1*	-4.3	-2.6
O=C(C1=NN[C@@H]2C(=O)N(c3cccc(F)c3)C(=O)[C@H]12)C(c1ccccc1)c1ccccc1	5.2*	i	-2.4	-10.6	-6.6	-3.4
O=C(O)c1cc(N2CCOCC2)nc2ccccc12	-0.1	/	4.2	-6.3	-1.8	-1.2
CCCCOc1ccc(CN2CCC(O)CC2)cc1	45.2*	i	4.1	-9.2	10.4	-2.8
Cc1ccc(OCCC(=O)OCC(=O)Nc2c(C)nn(-c3ccccc3)c2C)cc1	/	i	-1.9	5.9	-4.6	/
CCNc1nc(NCC)n2c(SCC(=O)N3CC4(C)CC3CC(C)(C)C4)nnc2n1 (stereo unspecified)	-1.5	i	-3.0	-13.7	-4.0	-2.8
C/C(=N\NC(=O)OC(C)(C)C)c1ccc(-n2ccnc2)cc1	-0.9	i	-3.7	0.2	3.7	0.6
O=C(NCc1ccco1)c1ccccc1SCC(=O)N1CCCC1	/	i	2.0	/	6.6	/
Nc1cccc2c1C(=O)N(C(=O)c1ccc(Cl)c(S(=O)(=O)N3CCCCCC3)c1)C2=O	4.8*	/	2.1	-14.4	-0.1	-2.1
Cc1ccc(S(=O)(=O)N2CCN(c3ccnc4cc(Cl)ccc34)CC2)cc1	-0.4	i	-3.6	-7.4	13.8	10.2*
O=C(C1CC(c2ccc(F)cc2)=NO1)N1CCN(c2ccccc2)CC1 (stereo unspecified)	-2.3	i	3.6	4.1	0.7	1.4
O=C(COC(=O)c1cncc(Br)c1)NCC12CC3CC(CC(C3)C1)C2	/	i	/	/	/	/
CC(C)(C)NC(=O)C(c1ccncc1)n1c(=O)c(-c2ccccc2)nc2ccccc21 (stereo unspecified)	/	+	/	/	/	/
Cn1c(C(=O)NCc2cccs2)cc2c(=O)n(C)c3ccccc3c21	-3.8	i	2.7	-9.7	5.5	-0.9
Cc1ccc(NC(=O)CCc2c(C)nc3ncnn3c2C)nc1	5.2*	i	7.5	4.6	5.0	1.4
O=C(COC(=O)/C=C/c1cccc([N+](=O)[O-])c1)NCc1ccc2c(c1)OCO2	-1.6	i	0.9	9.9	-1.8	-2.4
COc1ccc(NC(=O)CCC(=O)Nc2nnc(C(F)(F)F)s2)c(OC)c1	4.9*	i	15.9	8.5	-1.7	-3.3
Cc1cc(Nc2cccc(Cl)c2)nc(NCc2ccccc2)n1	-4.5	+	5.5	-13.3	1.3	-3.5
SMILES	IMP-1 inhibitor	Neddyl block	proCasp7 act	PolyA inh	proCasp3 act	VIM-2 inhibitor
COc1cc(NC(=O)Nc2nc(C(N)CCc3ccccc3)cs2)cc(OC)c1OC (stereo unspecified)	/	i	/	/	/	/
COc1ccc(OC)c(/C=C/C(=O)OCC(=O)NCc2cccs2)c1	/	+	-2.9	/	-0.6	/
Cc1csc(NC(=O)CSCC(=O)O)c1-c1nc2ccccc2s1	1.7	+	9.4	13.4	-2.7	1.6
C=CCn1c(-c2ccoc2)n[nH]c1=S	-3.8	i	-9.3	9.5	-6.9	10.1*
CC(C)CN(CC(C)C)c1nc(N)c(C#N)c(CC#N)c1C#N	-2.6	+	6.5	7.7	-2.8	-3.0
O=C(Cn1cnc2cc([N+](=O)[O-])ccc2c1=O)NCCc1ccc(Cl)cc1	-0.3	i	6.3	3.2	5.1	-0.4
CCCN1CCC(C(=O)NC(c2ccc(F)cc2)c2ncccc2C)CC1 (stereo unspecified)	/	i	/	/	/	/
CCCc1[nH]nc2c1C(c1cc(OC)cc(OC)c1)C(C#N)=C(N)O2 (stereo unspecified)	-2.6	i	-11.8	1.1	-11.1	2.5
COc1ccccc1N=C(C)C1=C(O)CSC1=O	5.6*	i	-19.4	15.3	-15.8	-3.0
Cc1ccc(-c2cc(-c3ccccc3)c(C#N)c(N)n2)o1	-4.9	i	-19.2	-2.9	-8.6	-0.1
CC(Nc1ccc(Cl)cc1)c1cc(Cl)ccc1O (stereo unspecified)	-3.7	i	-5.9	15.1	3.6	-3.3
c1cc2c3c(cccc3c1)NC1(CCC3(CC1)Nc1cccc4cccc(c14)N3)N2	-1.0	+	-15.5	6.1	-3.7	-1.6
COc1ccc(C2=Nn3c(nnc3-c3ccco3)SC2)cc1	-3.1	i	6.4	-4.0	-1.1	9.8*
CN1CCc2c(sc3c2c(=O)n(-c2ccc(Cl)cc2)c2nncn32)C1	-5.8	i	-9.4	4.0	-19.2	-1.9
COc1ccc(C(C(=O)NC2CCCC2)N(Cc2cccs2)C(=O)c2ccn[nH]2)cc1OC (stereo unspecified)	-3.6	i	9.1	-6.5	-0.5	-1.0
COc1ccc(C(CNc2ncnc3sc(C)c(C)c23)N(C)C)cc1 (stereo unspecified)	0.2	i	0.2	4.7	8.5	8.8*
CC1(C)Cc2c(C#N)c(NCC3CCCO3)nc(-c3ccco3)c2CO1 (stereo unspecified)	-4.6	+	-0.1	-6.9	-5.5	-5.5
